Data from ChEMBL document CHEMBL1153426, “A structure-based approach to ligand discovery for 2C-methyl-D-erythritol-2,4-cyclodiphosphate synthase: a target for antimicrobial therapy” (J Med Chem, 2009).

Test: Binding affinity to Escherichia coli BL21 (DE3) IspF at 10 degC in pH 7 sodium phosphate buffer by SPR binding assay; call rule not given here
Outline: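 Recombinant E. coli IspF expressed in BL21(DE3), >95% pure, amine-coupled to CM5 chip at ~100 μg/mL in 10 mM acetate pH 5.5 (4500–5500 RU). Ligands 0.1 μM–10 mM in 50 mM sodium phosphate pH 7, 2 mM MgCl, 30 μL/min, 10 °C; triplicate injections, blank-subtracted.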

SMILES	Kd	Kd (read-out: Kd) [mM]
Nc1nnc(-c2nonc2N)o1	Not Active	
O=C(O)CCCC(=O)Nc1ccc2c(c1)OCO2	Not Active	
NC(=O)CSc1cc(N)nc(N)n1	Not Active	
Nc1ccn([C@H]2O[C@@H](CO)[C@H]3OP(=O)(O)O[C@H]32)c(=O)n1 (mixture of isomers)		20.5
